Paper PMC9889102 (European journal of medicinal chemistry, 2022)
Read-outs that look alike come from different tables or passages of the source.

Experiments:
[1] = ref [25], cited from earlier work
[2] = target: phosphorylated chicken gizzard smooth muscle myosin (Gallus gallus, UniProt P10587); assay: Steady-state actin-activated Mg2+ ATPase inhibition, smooth muscle myosin; assay type: biochemical
Outline: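 Chicken gizzard smooth muscle myosin was fully phosphorylated (checked by urea gel), never frozen, and used within 2–3 weeks. It was run at 0.2 mg/mL final with 32 μM rabbit F-actin at 30 °C in MOPS pH 7.0, 50 mM NaCl, 0.1 mM EGTA, 5 mM MgCl2, 2 mM ATP, 1 mM DTT. DMSO was 2%, with dilutions from a 25 mM stock. IC50 is the half-maximal drop in steady-state ATPase.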

[3] = test system: NM-IIB (cytokinesis in Cos-7 cells); assay: Cytokinesis inhibition in Cos-7 cells; assay type: cell-based; conditions: 24 h, 37 °C
Outline: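 Cos-7 cells (4,000/well) were pre-grown 24 h, then exposed 24 h at 37 °C, 5% CO2 to test compound at 40 μM final in 1% DMSO. Controls were 1% DMSO and media (negative), plus para-aminoblebbistatin 20 μM and (−)-blebbistatin 10 μM (positive). Staining was fluorescein diacetate, Hoechst 33342 and propidium iodide for 10 min. N/C is Hoechst nuclei (excluding PI-positive) per FDA-stained cell. Triplicate wells, ≥2 experiments, ≥600 cells/well.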

BEAS-2B, MCF-7 and A549 = conditions: normal human cell line BEAS-2B and cancer cell lines MCF-7 and A549; ref [41]; cited from earlier work
[4] = target: T1, fast rabbit skeletal myosin (Oryctolagus cuniculus, UniProt Q28641); assay: Steady-state actin-activated Mg2+ ATPase inhibition, skeletal myosin; assay type: biochemical; conditions: cardiac IC50 (x) / skeletal IC50 (y)
T1 sequence (Q28641 whole entry): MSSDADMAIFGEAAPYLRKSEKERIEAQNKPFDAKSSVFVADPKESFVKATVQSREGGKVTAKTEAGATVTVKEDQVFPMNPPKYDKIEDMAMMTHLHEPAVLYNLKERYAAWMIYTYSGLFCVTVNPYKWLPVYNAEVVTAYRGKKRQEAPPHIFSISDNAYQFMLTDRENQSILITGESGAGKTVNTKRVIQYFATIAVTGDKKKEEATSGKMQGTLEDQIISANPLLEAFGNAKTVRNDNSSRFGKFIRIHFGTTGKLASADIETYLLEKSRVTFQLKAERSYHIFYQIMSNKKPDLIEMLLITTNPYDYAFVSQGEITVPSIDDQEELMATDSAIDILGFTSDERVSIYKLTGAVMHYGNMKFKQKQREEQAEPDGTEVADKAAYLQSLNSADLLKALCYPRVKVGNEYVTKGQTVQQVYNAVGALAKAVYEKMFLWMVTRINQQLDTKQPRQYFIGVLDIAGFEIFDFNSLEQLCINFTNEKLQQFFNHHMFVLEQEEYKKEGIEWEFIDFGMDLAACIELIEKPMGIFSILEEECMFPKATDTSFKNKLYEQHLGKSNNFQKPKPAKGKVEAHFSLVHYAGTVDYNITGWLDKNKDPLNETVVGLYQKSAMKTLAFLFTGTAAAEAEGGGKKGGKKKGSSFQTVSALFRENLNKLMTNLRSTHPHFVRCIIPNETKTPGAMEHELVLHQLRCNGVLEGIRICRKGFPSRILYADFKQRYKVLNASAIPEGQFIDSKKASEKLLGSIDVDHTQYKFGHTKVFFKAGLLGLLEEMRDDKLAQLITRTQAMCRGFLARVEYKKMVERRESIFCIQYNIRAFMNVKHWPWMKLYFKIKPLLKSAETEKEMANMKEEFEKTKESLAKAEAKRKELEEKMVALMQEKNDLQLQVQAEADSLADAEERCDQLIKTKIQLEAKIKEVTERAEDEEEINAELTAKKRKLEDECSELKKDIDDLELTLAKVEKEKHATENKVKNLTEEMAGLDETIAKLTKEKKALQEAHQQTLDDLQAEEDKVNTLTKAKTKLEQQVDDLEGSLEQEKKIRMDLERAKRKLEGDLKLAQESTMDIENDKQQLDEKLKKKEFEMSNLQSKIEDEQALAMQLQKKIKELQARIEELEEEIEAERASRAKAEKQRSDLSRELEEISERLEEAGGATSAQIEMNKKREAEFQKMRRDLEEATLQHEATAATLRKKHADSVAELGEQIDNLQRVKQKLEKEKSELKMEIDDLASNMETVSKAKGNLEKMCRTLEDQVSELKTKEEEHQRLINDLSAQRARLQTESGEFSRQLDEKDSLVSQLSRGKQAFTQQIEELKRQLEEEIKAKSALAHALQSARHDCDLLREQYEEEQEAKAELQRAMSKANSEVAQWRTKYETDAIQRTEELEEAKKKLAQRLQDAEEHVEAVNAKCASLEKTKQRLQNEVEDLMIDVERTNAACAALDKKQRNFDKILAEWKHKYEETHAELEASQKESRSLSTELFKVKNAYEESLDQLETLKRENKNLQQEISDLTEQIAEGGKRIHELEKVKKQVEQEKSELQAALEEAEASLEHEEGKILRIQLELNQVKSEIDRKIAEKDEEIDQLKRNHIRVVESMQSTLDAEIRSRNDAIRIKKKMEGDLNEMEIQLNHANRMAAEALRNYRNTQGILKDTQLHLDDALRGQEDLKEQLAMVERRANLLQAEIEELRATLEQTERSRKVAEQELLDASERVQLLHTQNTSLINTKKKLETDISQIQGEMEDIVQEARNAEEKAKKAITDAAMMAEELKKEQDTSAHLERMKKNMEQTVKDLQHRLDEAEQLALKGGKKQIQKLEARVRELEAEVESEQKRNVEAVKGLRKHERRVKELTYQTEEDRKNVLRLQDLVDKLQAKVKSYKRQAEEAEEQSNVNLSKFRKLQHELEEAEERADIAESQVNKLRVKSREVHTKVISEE
T1 sequence (P02602 whole entry partner): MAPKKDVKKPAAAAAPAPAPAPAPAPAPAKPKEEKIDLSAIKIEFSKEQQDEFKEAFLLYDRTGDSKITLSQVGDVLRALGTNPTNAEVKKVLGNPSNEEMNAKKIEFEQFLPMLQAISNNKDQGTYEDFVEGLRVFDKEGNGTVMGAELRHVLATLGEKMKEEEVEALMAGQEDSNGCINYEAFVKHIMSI
T1 sequence (P02608 whole entry partner): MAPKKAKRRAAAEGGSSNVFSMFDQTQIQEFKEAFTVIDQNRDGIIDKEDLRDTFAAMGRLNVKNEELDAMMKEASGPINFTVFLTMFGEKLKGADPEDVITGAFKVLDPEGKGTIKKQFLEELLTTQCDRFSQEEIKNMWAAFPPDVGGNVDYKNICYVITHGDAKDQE
Outline: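 Rabbit psoas skeletal myosin (unphosphorylated, 0.1 mg/mL final) with rabbit psoas F-actin (32 μM) at 30 °C, pH 7.0 MOPS buffer (50 mM NaCl, 0.1 mM EGTA, 5 mM MgCl2, 2 mM ATP, 1 mM DTT), 2% DMSO. IC50 taken as half-maximal reduction of steady-state rate. Selectivity is cardiac IC50 (bovine left-ventricle myosin, 0.5 mg/mL) divided by skeletal IC50.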

[5] = 99:1 (v/v) PBS/methanol, room temperature; ref [25]; cited from earlier work
[6] = target: T1, fast rabbit skeletal myosin; conditions: previously reported ketimines; favoured isoform; ref [25]; cited from earlier work

Sequence of phosphorylated chicken gizzard smooth muscle myosin (P10587 2-1979 limits assumed): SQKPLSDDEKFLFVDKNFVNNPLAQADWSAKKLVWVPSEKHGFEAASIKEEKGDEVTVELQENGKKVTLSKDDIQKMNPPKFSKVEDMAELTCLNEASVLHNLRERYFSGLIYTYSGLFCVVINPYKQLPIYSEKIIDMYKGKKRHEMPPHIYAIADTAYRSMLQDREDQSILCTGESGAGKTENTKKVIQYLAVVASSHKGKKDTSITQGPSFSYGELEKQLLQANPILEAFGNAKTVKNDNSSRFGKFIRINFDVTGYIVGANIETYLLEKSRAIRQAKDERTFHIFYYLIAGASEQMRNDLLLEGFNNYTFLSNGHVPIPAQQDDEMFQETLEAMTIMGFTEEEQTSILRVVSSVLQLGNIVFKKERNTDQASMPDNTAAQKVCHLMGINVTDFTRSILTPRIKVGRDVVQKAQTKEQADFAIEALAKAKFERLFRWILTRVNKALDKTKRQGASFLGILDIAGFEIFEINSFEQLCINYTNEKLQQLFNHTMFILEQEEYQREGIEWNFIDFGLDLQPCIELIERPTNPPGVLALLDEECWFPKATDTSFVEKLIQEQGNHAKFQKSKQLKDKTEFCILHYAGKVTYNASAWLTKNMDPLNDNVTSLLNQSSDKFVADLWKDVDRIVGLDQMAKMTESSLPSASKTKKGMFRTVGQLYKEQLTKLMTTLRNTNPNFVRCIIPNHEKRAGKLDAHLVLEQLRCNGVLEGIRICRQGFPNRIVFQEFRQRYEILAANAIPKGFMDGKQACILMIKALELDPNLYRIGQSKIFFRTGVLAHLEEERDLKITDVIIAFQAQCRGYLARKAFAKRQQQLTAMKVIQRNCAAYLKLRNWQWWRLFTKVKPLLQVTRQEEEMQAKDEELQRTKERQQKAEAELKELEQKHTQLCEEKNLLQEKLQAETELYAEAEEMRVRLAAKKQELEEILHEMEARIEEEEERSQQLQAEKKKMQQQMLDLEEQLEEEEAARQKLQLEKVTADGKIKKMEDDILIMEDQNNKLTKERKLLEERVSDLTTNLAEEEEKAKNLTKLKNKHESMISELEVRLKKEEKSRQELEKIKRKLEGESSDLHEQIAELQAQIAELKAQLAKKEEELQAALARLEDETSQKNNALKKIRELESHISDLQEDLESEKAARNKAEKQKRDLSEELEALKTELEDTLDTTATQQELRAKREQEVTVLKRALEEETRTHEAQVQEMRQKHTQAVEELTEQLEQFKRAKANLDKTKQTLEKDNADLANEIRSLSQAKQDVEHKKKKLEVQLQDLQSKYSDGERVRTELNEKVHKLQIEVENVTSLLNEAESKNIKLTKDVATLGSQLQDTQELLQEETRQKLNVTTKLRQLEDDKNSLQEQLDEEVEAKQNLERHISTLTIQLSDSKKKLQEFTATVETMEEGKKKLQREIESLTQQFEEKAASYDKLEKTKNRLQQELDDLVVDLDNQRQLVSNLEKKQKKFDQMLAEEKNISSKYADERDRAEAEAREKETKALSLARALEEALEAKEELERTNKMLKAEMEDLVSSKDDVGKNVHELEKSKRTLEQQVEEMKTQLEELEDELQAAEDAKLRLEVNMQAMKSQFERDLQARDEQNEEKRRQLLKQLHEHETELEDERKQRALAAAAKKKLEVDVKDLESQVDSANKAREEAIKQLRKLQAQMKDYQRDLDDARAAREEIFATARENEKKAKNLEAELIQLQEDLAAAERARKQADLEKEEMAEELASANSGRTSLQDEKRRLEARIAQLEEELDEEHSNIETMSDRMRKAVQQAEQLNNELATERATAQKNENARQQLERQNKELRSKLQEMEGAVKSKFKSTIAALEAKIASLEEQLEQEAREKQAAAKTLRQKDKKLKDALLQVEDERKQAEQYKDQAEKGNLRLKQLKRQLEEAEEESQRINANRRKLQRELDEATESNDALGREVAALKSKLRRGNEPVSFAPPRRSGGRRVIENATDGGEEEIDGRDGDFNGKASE

Compound | IC50 [2] [µM] | also measured
3-(N-butylethanimidoyl)-4-hydroxy-2H-chromen-2-one [BHC, reference compound] | – | Kinetic solubility ([1]; nephelometry in PBS (pH 7.4) containing 2.5% DMSO): 607 ± 2 μm
C/C(=N\Cc1ccccc1)c1c(O)c2ccccc2oc1=O [Analog 2] | – | Kinetic solubility ([1]; pH 7.4 PBS, 2.5% DMSO): 100 µM
COCC/N=C(\C)c1c(O)c2ccccc2oc1=O [Analog 5a, 4-Hydroxy-3-(N-(2-methoxyethyl)ethanimidoyl)-2H-chromen-2-one] | ≥ 100 | –
CCOCC/N=C(\C)c1c(O)c2ccccc2oc1=O [Analog 5b, 3-(N-(2-Ethoxyethyl)ethanimidoyl)-4-hydroxy-2H-chromen-2-one] | ≥ 100 | –
COCCC/N=C(\C)c1c(O)c2ccccc2oc1=O [Analog 5c, 4-Hydroxy-3-(N-(3-methoxypropyl)ethanimidoyl)-2H-chromen-2-one] | ≥ 100 | –
CCOCCC/N=C(\C)c1c(O)c2ccccc2oc1=O [Analog 5d, 3-(N-(3-Ethoxypropyl)ethanimidoyl)-4-hydroxy-2H-chromen-2-one] | ≥ 100 | –
COc1cccc(C/N=C(\C)c2c(O)c3ccccc3oc2=O)c1 [Analog 6a, 4-Hydroxy-3-(N-(3-methoxybenzyl)ethanimidoyl)-2H-chromen-2-one] | ≥ 100 | –
COc1ccc(C/N=C(\C)c2c(O)c3ccccc3oc2=O)cc1 [Analog 6b, 4-Hydroxy-3-(N-(4-methoxybenzyl)ethanimidoyl)-2H-chromen-2-one] | ≥ 100 | Inhibition of cytokinesis (nuclei to cell ratio, N/C) ([3]; 40 μM): did not inhibit cytokinesis; Cytotoxicity (BEAS-2B, MCF-7 and A549): low μM range
CCOCCC/N=C/c1c(O)c2ccccc2oc1=O [Analog 8a, 3-(N-(3-Ethoxypropyl)methanimidoyl)-4-hydroxy-2H-chromen-2-one] | ≥ 100 | –
COc1ccc(COCCC/N=C(\C)c2c(O)c3ccccc3oc2=O)cc1 [Analog 13b] | ≥ 100 | Selectivity x/y [4]: ≥ 2.0
C/C(=N\CCCOCc1ccc2c(c1)OCO2)c1c(O)c2ccccc2oc1=O [Analog 13c] | ≥ 100 | Inhibition of cytokinesis (nuclei to cell ratio, N/C) ([3]; 40 μM): no cytokinesis inhibition
CCCCN(CCC/N=C(\C)c1c(O)c2ccccc2oc1=O)Cc1cccc(OC)c1 [Analog 19, 3-(N-(N’-Butyl-N’−3-methoxybenzyl-3-aminopropyl)ethanimidoyl)-4-hydroxy-2H-chromen-2-one] | ≥ 100 | –
COc1cc(/C=C/C(=O)c2c(O)c3ccccc3oc2=O)ccc1O [Analog 20, 4-Hydroxy-3-(3-(4-hydroxy-3-methoxyphenyl)-1-oxo-2-propen-1-yl)-2H-1-Benzopyran-2-one] | ≥ 100 | –
Cc1ccc2c(c1)C(=O)[C@]1(O)CCN(c3ccccc3)C1=N2 [Blebbistatin, blebbistatin, reference compound] | – | Inhibition of cytokinesis (nuclei to cell ratio, N/C) ([3]; positive control, 10 μM): inhibited cytokinesis
C/C(=N\Cc1ccncc1)c1c(O)c2ccccc2oc1=O [JB031] | – | half-life for hydrolysis [5]: 84 ± 12 h
C/C(=N\Cc1ccc(C)cc1)c1c(O)c2ccccc2oc1=O [JB060] | – | Selectivity (cardiac vs. skeletal myosin inhibition) [6]: skeletal-selective
C/C(=N\Cc1cccc(C)c1)c1c(O)c2ccccc2oc1=O [JB069] | – | Selectivity (cardiac vs. skeletal myosin inhibition) [6]: cardiac-selective
Cc1ccc2c(c1)C(=O)[C@]1(O)CCN(c3ccc(N)cc3)C1=N2 [para-aminoblebbistatin, reference compound] | – | Inhibition of cytokinesis (nuclei to cell ratio, N/C) ([3]; positive control, 20 μM): inhibited cytokinesis
